Laboratory results from ChEMBL document CHEMBL3351994, “Synthesis and biological evaluation of novel millepachine derivatives as a new class of tubulin polymerization inhibitors” (J Med Chem, 2014).
Calls of active or inactive are those of the source.

Assays:
HepG2 = experiment: Antiproliferative activity against human HepG2 cells assessed as inhibition of cell proliferation after 48 hrs by MTT assay; type: functional, cell-based
How it was run: (§1)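 Cells grown at 37 °C in humidified 5% CO2. K562, C26 and HCT lines in RPMI-1640; other lines in DMEM; both media with 10% FBS, penicillin and streptomycin. 1000 cells/well seeded, incubated overnight, then compound at various doses for 48 h. MTT added for 4 h, formazan dissolved in DMSO, absorbance read at 590 nm. IC50 from dose–response curves, mean ± SEM of at least three independent experiments.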

K562 = experiment: Antiproliferative activity against human K562 cells assessed as inhibition of cell proliferation after 48 hrs by MTT assay; type: functional, cell-based; conditions: K562, 48 h; how it was run: as §1
A-375 = experiment: Antiproliferative activity against human A375 cells assessed as inhibition of cell proliferation after 48 hrs by MTT assay; type: functional, cell-based; conditions: A-375, 48 h; how it was run: as §1
[1] = Solubility in PBS solution by nephelometry; type: physicochemical
How it was run: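 Maximum soluble concentration in PBS, determined by nephelometry.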

[2] = Toxicity in iv dosed BALB/c mouse; type: organism-based; conditions: in vivo
How it was run: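 Maximum tolerated dose in BALB/c mice (SPF, 18−22 g, 6−8 weeks, half female and half male). Graded doses given intravenously, n = 4 per dose. Survival and adverse effects recorded every other day after dosing. MTD defined as the largest dose given before one death occurs.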

Tubulin (Homo sapiens) [3] = biological target: T1, Tubulin (Homo sapiens) (UniProt P68371+Q9H4B7+P0DPH7+P68366+Q13509+Q71U36+P04350+Q3ZCM7+P07437+P68363+Q9BQE3+Q6PEY2+Q13885+Q9BVA1+Q9BUF5); experiment: Inhibition of tubulin polymerization in human HepG2 cells assessed as multiple tubulin bundles at 1 uM after 24 hrs by immunofluorescence assay; type: cell-based
How it was run: (§2)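 HepG2 cells seeded overnight, then given 1 μM compound or DMSO for 24 h; methanol-fixed, blocked 45 min in 5% BSA/PBS, α-tubulin primary antibody overnight at 4 °C, fluorescent secondary 1 h, DAPI nuclear counterstain; microtubules and spindles imaged by fluorescence microscopy.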

Tubulin (Homo sapiens) [4] = biological target: T1, Tubulin (Homo sapiens); experiment: Inhibition of tubulin (unknown origin) polymerization pre-incubated for 5 mins by spectrophotometry; type: protein-complex assay
Tubulin (Homo sapiens) [5] = biological target: T1, Tubulin (Homo sapiens); experiment: Inhibition of tubulin polymerization in human HepG2 cells assessed as abnormal mitotic spindles at 1 uM after 24 hrs by immunofluorescence assay; type: cell-based; how it was run: as §2
Tubulin (Homo sapiens) [6] = biological target: T1, Tubulin (Homo sapiens); experiment: Inhibition of tubulin polymerization in human HepG2 cells assessed as microtubule polymerization alterations at 1 uM after 24 hrs by immunofluorescence assay; type: cell-based; how it was run: as §2
HUVEC [7] = experiment: Antivascular activity in HUVECs assessed as disruption of capillary-like tubes at 50 to 500 nM incubated for 6 hrs by matrigel based tube formation assay; type: functional, cell-based; conditions: Homo sapiens
How it was run: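 HUVECs (2−4 × 10^4) in DMEM seeded on Matrigel polymerized at 37 °C for 30 min. Treated with 50, 100 or 500 nM compound or vehicle at 37 °C. Capillary networks photographed after 6 h and quantified; significance by t-test.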

Tubulin (Homo sapiens) [8] = biological target: T1, Tubulin (Homo sapiens); experiment: Inhibition of tubulin polymerization in human HepG2 cells assessed as spindle formation alterations at 1 uM after 24 hrs by immunofluorescence assay; type: cell-based; how it was run: as §2
HUVEC [9] = experiment: Antivascular activity in HUVECs assessed as inhibition of cell migration incubated for 20 hrs by phase contrast microscopy based wound healing migration assay; type: functional; conditions: Homo sapiens
How it was run: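 HUVECs grown to confluence in DMEM, then serum-starved for 16 h. Monolayer scratched with a pipet tip and washed with PBS. Serum-free DMEM with vehicle or 50, 100 or 500 nM compound added. Imaged after 20–24 h; migrated cells counted manually and expressed relative to vehicle wells; t-test.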

MCF7 = experiment: Antiproliferative activity against human MCF7 cells assessed as inhibition of cell proliferation after 48 hrs by MTT assay; type: functional, cell-based; conditions: MCF7, 48 h; how it was run: as §1
[10] = Antiproliferative activity against human HCT15 cells assessed as inhibition of cell proliferation after 48 hrs by MTT assay; type: functional, cell-based; conditions: HCT-15, 48 h; how it was run: as §1
[11] = Antiproliferative activity against human HCT116 cells assessed as inhibition of cell proliferation after 48 hrs by MTT assay; type: functional, cell-based; conditions: HCT-116, 48 h
AGS = experiment: Antiproliferative activity against human AGS cells assessed as inhibition of cell proliferation after 48 hrs by MTT assay; type: functional, cell-based; how it was run: as §1
[12] = Antiproliferative activity against mouse C26 cells assessed as inhibition of cell proliferation after 48 hrs by MTT assay; type: functional, cell-based; conditions: C26, 48 h; how it was run: as §1
[13] = Antiproliferative activity against human A2780S cells assessed as inhibition of cell proliferation after 48 hrs by MTT assay; type: functional, cell-based; conditions: A2780, 48 h
How it was run: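 Cells grown in DMEM with 10% FBS, penicillin/streptomycin at 37 °C, 5% CO2. 1000 cells/well seeded, incubated overnight, then exposed to various doses for 48 h. MTT added for 4 h, formazan dissolved in DMSO, absorbance read at 590 nm. IC50 = concentration inhibiting proliferation by 50%, mean ± SEM of dose–response curves from at least three independent experiments.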

NCI-H358 = experiment: Antiproliferative activity against human NCI-H358 cells assessed as inhibition of cell proliferation after 48 hrs by MTT assay; type: functional, cell-based; conditions: NCI-H358, 48 h; how it was run: as §1
U-251 = experiment: Antiproliferative activity against human U251 cells assessed as inhibition of cell proliferation after 48 hrs by MTT assay; type: functional, cell-based; conditions: U-251, 48 h; how it was run: as §1
[14] = Antiproliferative activity against human ES2 cells assessed as inhibition of cell proliferation after 48 hrs by MTT assay; type: functional, cell-based; conditions: ES-2, 48 h
[15] = Antiproliferative activity against human DLD1 cells assessed as inhibition of cell proliferation after 48 hrs by MTT assay; type: functional, cell-based; conditions: DLD-1, 48 h; how it was run: as §1

Row | Structure (SMILES) | IC50 (HepG2; Homo sapiens, HepG2, 48 h) [nM] | IC50 (K562) [nM] | IC50 (A-375) [nM] | further results
1 | CCCCC(=O)Nc1cc(/C=C/C(=O)c2ccc(OC)c3c2OC(C)(C)C=C3)ccc1OC | 1300 | 1160 | 1590 | 
2 | COc1ccc(/C=C/C(=O)c2ccc(OC)c3c2OC(C)(C)C=C3)cc1NS(=O)(=O)C1CC1 | 1960 | 1580 | 1870 | 
3 | COc1ccc(/C=C/C(=O)c2ccc(OC)c3c2OC(C)(C)C=C3)cc1NC(C)=O | 570 | 700 | 430 | 
4 | COc1ccc(/C=C/C(=O)c2ccc(OC)c3c2OC(C)(C)C=C3)cc1NS(=O)(=O)c1ccc(C)cc1 | > 2000 | > 2000 | > 2000 | 
5 | COc1ccc(/C=C/C(=O)c2ccc(OC)c3c2OC(C)(C)C=C3)cc1N.O=C(O)/C=C\C(=O)O |  |  |  | solubility kinetic [1]: 47 µg/mL; IC50 (HepG2; hepg2): 12 nM
6 | COc1ccc(/C=C/C(=O)c2ccc(OC)c3c2OC(C)(C)C=C3)cc1NC(=O)CN | 280 | 890 | 700 | 
7 | COc1ccc(/C=C/C(=O)c2ccc(OC)c3c2OC(C)(C)C=C3)cc1NCc1ccccc1 | 970 | 1860 | 790 | 
8 | CNc1cc(/C=C/C(=O)c2ccc(OC)c3c2OC(C)(C)C=C3)ccc1OC | > 2000 | > 2000 | > 2000 | 
9 | COc1ccc(/C=C/C(=O)c2ccc(OC)c3c2OC(C)(C)C=C3)cc1N.CS(=O)(=O)O |  |  |  | solubility kinetic [1]: 50 µg/mL; IC50 (HepG2; hepg2): 10 nM
10 | COc1ccc(/C=C/C(=O)c2ccc(OC)c3c2OC(C)(C)C=C3)cc1N.O=S(=O)(O)O |  |  |  | solubility kinetic [1]: 58 µg/mL; MTD [2]: 200 mg/kg
11 | COc1ccc(/C=C/C(=O)c2ccc(OC)c3c2OC(C)(C)C=C3)cc1NCCN1CCOCC1 | > 2000 | > 2000 | > 2000 | 
12 | COc1ccc(/C=C/C(=O)c2ccc(OC)c3c2OC(C)(C)C=C3)cc1N |  |  |  | inhibition (Tubulin (Homo sapiens) [3]): Active; inhibition (Tubulin (Homo sapiens) [4]): Dose-dependent effect; inhibition (Tubulin (Homo sapiens) [5]): Active; inhibition (Tubulin (Homo sapiens) [6]): Active; inhibition (HUVEC [7]): Dose-dependent effect; inhibition (Tubulin (Homo sapiens) [8]): Active; inhibition (HUVEC [9]): Dose-dependent effect
13 | COc1ccc(/C=C/C(=O)c2ccc(OC)c3c2OC(C)(C)C=C3)cc1NS(C)(=O)=O | 2000 | 1770 | 1800 | 
14 | COc1ccc(/C=C/C(=O)c2ccc(OC)c3c2OC(C)(C)C=C3)cc1N.O=C(O)C(O)C(O)C(=O)O | 11 |  |  | solubility kinetic [1]: 52 µg/mL
15 | COc1ccc(/C=C/C(=O)c2ccc(OC)c3c2OC(C)(C)C=C3)cc1NC(=O)[C@@H](C)N | 110 | 220 | 360 | 
16 | C=CC(=O)Nc1cc(/C=C/C(=O)c2ccc(OC)c3c2OC(C)(C)C=C3)ccc1OC | 840 | 1120 | 1120 | 
17 | CCC(=O)Nc1cc(/C=C/C(=O)c2ccc(OC)c3c2OC(C)(C)C=C3)ccc1OC | 910 | 800 | 920 | 
18 | COc1ccc(/C=C/C(=O)c2ccc(OC)c3c2OC(C)(C)C=C3)cc1N(CC=C(C)C)CC=C(C)C | > 2000 | 1500 | > 2000 | 
19 | COc1ccc(/C=C/C(=O)c2ccc(OC)c3c2OC(C)(C)C=C3)cc1NC(N)=O | 1640 | 1540 | 1990 | 
20 | COc1ccc(/C=C/C(=O)c2ccc(OC)c3c2OC(C)(C)C=C3)cc1NC(=O)C(C)C | 830 | 570 | 530 | 
21 | COc1cc2c(c(OC)c1OC)-c1ccc(OC)c(=O)cc1[C@@H](NC(C)=O)CC2 [COLCHICINE] | 42 | 16 | 12 | IC50 (MCF7): 58 nM; IC50 [10]: 16 nM; IC50 [11]: 15 nM; IC50 (AGS): 9 nM; IC50 [12]: 344 nM; IC50 [13]: 4 nM; IC50 (NCI-H358): 4 nM; IC50 (U-251): 20 nM; IC50 [14]: 18 nM; IC50 [15]: 11 nM
22 | C#CCNc1cc(/C=C/C(=O)c2ccc(OC)c3c2OC(C)(C)C=C3)ccc1OC | 1640 | 1580 | 1600 | 
23 | COc1ccc(/C=C/C(=O)c2ccc(OC)c3c2OC(C)(C)C=C3)cc1N(Cc1ccccc1)Cc1ccccc1 | > 2000 | 114 | > 2000 | 
24 | COc1ccc(/C=C/C(=O)c2ccc(OC)c3c2OC(C)(C)C=C3)cc1NS(=O)(=O)Cc1ccccc1 | > 2000 | > 2000 | 2000 | 
25 | COc1ccc(/C=C/C(=O)c2ccc(OC)c3c2OC(C)(C)C=C3)cc1NC(=O)Cc1cccc(C(F)(F)F)c1 | > 2000 | > 2000 | > 2000 | 
26 | CCN(CC)c1cc(/C=C/C(=O)c2ccc(OC)c3c2OC(C)(C)C=C3)ccc1OC | > 2000 | > 2000 | > 2000 | 
